Reference: article PMC11215724 (Journal of Medicinal Chemistry, 2024)
Blank lines part the entries; values can stand above or below the compound they belong to.

Tests used:
[1] = test system: WM3248; test: Cell viability assay, WM3248 melanoma cell line; assay type: cell-based; details: WM3248 cells
[2] = test system: A375; test: Cell viability assay, A375 melanoma cell line; assay type: cell-based; details: A375 cells
[3] = test system: SKMel3; test: Cell viability assay, SKMel3 melanoma cell line; assay type: cell-based; details: read-out: IC50 SKMel3; SKMel3 cells
[4] = test system: SKM28, SKMel3, WM3248, A375, SW480; test: Cell viability assay, all five cancer cell lines together; assay type: cell-based
[5] = starting compounds; cited from earlier work
[6] = Stability in DMSO; assay type: physicochemical
[7] = Mouse pharmacokinetics; assay type: in vivo; details: single I.V. 3 mg/kg or P.O. 10 mg/kg
Summary of the method: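 Single dose to mice, either intravenous at 3 mg/kg or oral at 10 mg/kg. Three animals per time point. Plasma concentration–time profiles were used for observed and calculated PK parameters. Animals were watched for treatment-related toxicological signs throughout.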

[8] = Aggregation by NMR; assay type: physicochemical; details: Tris buffer
Summary of the method: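 Compound aggregation checked by WaterLOGSY in the NMR binding-assay buffer at three theoretical concentrations, with 200 μM 4-trifluoromethyl benzoic acid as internal reference. Solubility was checked in PBS and Tris buffer by ¹H 1D spectra. Data were processed with 2 Hz exponential line broadening before Fourier transformation.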

Compound: 4-(1-Methyl-1H-imidazol-5-yl)-6-(piperidin-4-yl)-N-(3-(trifluoromethyl)phenyl)-1,3,5-triazin-2-amine [Compound 8]
- decrease of activity on WM3248 compared to 1 [1]: ~10 fold
- effect on A375 (in words) [2]: annihilating the effect on A375
- IC50 ([2]; read-out: IC50 A375): > 100 µM

Compound: 4-(Piperidin-4-yl)-6-(pyrrolidin-2-yl)-N-(3-(trifluoromethyl)phenyl)-1,3,5-triazin-2-amine [Compound 10]
- IC50 [3]: > 100 µM
- antiproliferative activity in the cancer cell lines (in words) [4]: complete loss of activity

Compound: CN(C)c1cccc(Nc2cc(-c3ccccc3)nc(C3CCNCC3)n2)c1 [ARN22089]
- aggregation by NMR at 100 μM [5]: showed aggregation

Compound: FC(F)(F)c1cccc(Nc2cc(-c3ccccc3)nc(C3CCNCC3)n2)c1 [ARN25062]
- aggregation by NMR at 100 μM [5]: showed aggregation

Compound: FC(F)(F)c1cccc(Nc2nc(C3=CCNCC3)nc(-c3ccsc3)n2)c1 [Compound 11, 4-(1,2,3,6-Tetrahydropyridin-4-yl)-6-(thiophen-3-yl)-N-(3-(trifluoromethyl)phenyl)-1,3,5-triazin-2-amine]
- stability in DMSO [6]: slight instability in DMSO

Compound: COc1ccc(Nc2nc(-c3ccccc3)cc(C3CCNCC3)n2)cc1OC [Compound 15, N-(3,4-Dimethoxyphenyl)-4-phenyl-6-(piperidin-4-yl)pyrimidin-2-amine]
- tolerability during the PK studies [7]: well tolerated by all animals

Compound: FC(F)(F)c1cc(Nc2nc(-c3ccccc3)cc(C3CCNCC3)n2)ccn1 [Compound 20, 4-Phenyl-6-(piperidin-4-yl)-N-(2-(trifluoromethyl)pyridin-4-yl)pyrimidin-2-amine]
- tolerability during the PK studies [7]: well tolerated by all animals

- aggregation by NMR (50 μM) [8]: showed aggregation
Compound: Cn1ccc2ccc(Nc3cc(-c4ccccc4)nc(C4CCNCC4)n3)cc21 [Compound 25, 1-Methyl-N-(6-phenyl-2-(piperidin-4-yl)pyrimidin-4-yl)-1H-indol-6-amine]
